Measurements taken from paper PMC10240386 (Cell chemical biology, 2023).
Like-named read-outs stand apart in the source and are kept apart here.

How the values were obtained:
Pf20S β5 = Pf20S β5 (Plasmodium falciparum, UniProt A0A5K1K7U1+Q8IJT1); assay: biochemical; format: biochemical; conditions: for activity against Pf20S: Pf20S β5
human i-20S β5i = human i-20S β5i (Homo sapiens, UniProt P20618+P28062); assay: Proteasome IC50 determination, human i-20S β5i; format: biochemical
Procedure, shortened: (§1)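 Human i-20S (0.4 nM) assayed in 20 mM HEPES, 0.5 mM EDTA, 0.1 mg/mL BSA, pH 7.5, with 0.02% SDS and 15 µM Ac-ANW-AMC. Pf20S (1 nM) assayed in 50 mM Tris, 5 mM MgCl2, 1 mM DTT, pH 7.4, with 12 nM PA28α, 0.5 µM WLW-VS and 25 µM suc-LLVY-AMC. Test compound given as a 3-fold series, 100–0.0017 µM final. AMC read at 360/460 nm for 1–2 h; velocities fitted to a dose-response equation. Run in duplicate or triplicate.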

human c-20S β5c = human c-20S β5c (Homo sapiens, UniProt P20618+P28074); assay: Proteasome IC50 determination, human c-20S β5c; format: biochemical
Procedure, shortened: as §1, with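 “c-20S (0.2” for “i-20S (0.4”, “25” for “15”, “suc-LLVY-AMC.” for “Ac-ANW-AMC.”, “h; linear” for “h;”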

Pf Dd2^WT = assay: Parasite growth inhibition assay, erythrocytic stage; format: cell-based, Plasmodium falciparum; conditions: for EC50: read-out: EC50 Pf Dd2^WT; for inhibition of Pf growth: strain not stated in text (Figure 5A)
Dd2β6^A117D = assay: as above; format: cell-based, Plasmodium falciparum; conditions: for EC50: Plasmodium falciparum, 72 h, read-out: EC50 Dd2β6^A117D; for fold more resistant / reduced potency, Dd2β6^A117D versus parental Dd2: EC50 ratio
Dd2β5^A49S = assay: as above; format: cell-based, Plasmodium falciparum; conditions: for EC50: Plasmodium falciparum, 72 h, read-out: EC50 Dd2β5^A49S; for fold more resistant / reduced potency, Dd2β5^A49S versus parental Dd2: EC50 ratio
HepG2 cells = assay: HepG2 cell viability assay; format: cell-based; conditions: read-out: HepG2
[1] = test system: Pf strains Cam3.I^rev and Cam3.I^R539T; assay: Extended RSA / parasite regrowth assay; format: cell-based, Plasmodium falciparum; conditions: 6 h pulse as in RSA, parasitemia on day 7, ART-sensitive and ART-resistant lines
Procedure, shortened: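 Cultures repeatedly sorbitol-synchronized, then Percoll-sorbitol enriched for late stages, allowed 3 h reinvasion and sorbitol-treated again to give 0–3 h rings. Rings plated at 0.5% parasitemia and exposed to test compound (700 or 800 nM) for 6 h, then washed. Transferred into 3 mL culture for seven days; parasitemia scored by microscopy on day 7.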

[2] = test system: DHA-resistant clones DR1, DR2, DR4 derived from Dd2; assay: Standard 72-h in vitro assay on DHA-resistant clones; format: cell-based, Plasmodium falciparum; conditions: standard 72-h assay
i-20S/PA28α = assay: Degradation of the modified β-casein by i-20S; format: biochemical, human; conditions: β-casein pre-incubated with 100 μM compound, hemin and ascorbate; for degradation of β-casein by i-20S/PA28α, dialyzed set: then dialyzed; for degradation of β-casein by i-20S/PA28α, non-dialyzed control: not dialyzed
[3] = test system: P. berghei G2025^R551T (K13^R551T); assay: Modified Peters' 4-day suppressive test for recrudescence, ART-resistant strain; format: in vivo, Swiss Webster mice; conditions: ART 50 mg/kg, ATZ4 100 mg/kg i.p. day 0 to day 2
[4] = test system: Pf Dd2 proteins and peptides; format: cell-based, Plasmodium falciparum; conditions: 700 nM for 6 h, Cy3-alkyne click, in-gel fluorescence
Dd2β6^A117DK13^R539T = assay: Parasite growth inhibition, dual resistant strain; format: cell-based, Plasmodium falciparum; conditions: EC50 fold change, three experiments (Figure 6B)
[5] = test system: Pf20S β5 in lysate of Dd2^WT; assay: Blocking of MV151 labeling in parasite lysate; format: binding, Plasmodium falciparum; conditions: 1 h preincubation of Dd2^WT lysate
Procedure, shortened: (§2)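 Dd2 wild-type or mutant parasite pellets lysed on ice for 1 h in 50 mM Tris-HCl, 5 mM MgCl2, 1 mM DTT, pH 7.4, then centrifuged; protein quantified by BCA. 5–10 µg of lysate protein preincubated with test compound for 1 h at 37°C. MV151 added at 2 µM final for a further 1 h at 37°C, protected from light. Run on 12% Bis-Tris SDS-PAGE and scanned at Cy3/TAMRA (λex 532, λem 560 nm).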

Pf20Sβ6^A117D = assay: Blocking of MV151 labeling in parasite lysate; format: binding, Plasmodium falciparum; conditions: 1 h preincubation of Dd2β6^A117D lysate
Procedure, shortened: as §2

Pf20Sβ5^A49S = assay: Blocking of MV151 labeling in parasite lysate; format: binding, Plasmodium falciparum; conditions: 1 h preincubation of Dd2β5^A49S lysate
Procedure, shortened: as §2

P. berghei ANKA lux = assay: In vivo efficacy in mice infected with P. berghei ANKA lux; design: species or system Swiss Webster mice; conditions: 20 mg/kg i.p. once daily day 3 to day 6, luminescence on day 7; positive control
[6] = Plasmodium falciparum, DD2, Erythrocyte, 72 h

| Structure (SMILES) | IC50 (Pf20S β5) | IC50 (human i-20S β5i) | IC50 (human c-20S β5c) | EC50 (Pf Dd2^WT; [6]) | EC50 (Dd2β6^A117D) | EC50 (Dd2β5^A49S) | parasite regrowth after pulse [1] | susceptibility of DHA-resistant clones compared with WT Dd2 [2] | labeling of parasite proteins and peptides [4] | activity against Pf20S (Pf20S β5) | further results |
| --- | --- | --- | --- | --- | --- | --- | --- | --- | --- | --- | --- |
| C[C@H]1[C@@H](CC(N)=O)O[C@@H]2O[C@@]3(C)CC[C@H]4[C@H](C)CC[C@@H]1[C@@]24OO3 [ART1, 2-((3R,5aS,6R,8aS,9R,10R,12R,12aR)-3,6,9-trimethyldecahydro-12H-3,12-epoxy[1,2]dioxepino[4,3-i]isochromen-10-yl)acetamide] | 9200 nM | > 100000 nM | > 100000 nM | 43.7 ± 12.7 nM | 27.9 ± 11 nM | 30.2 ± 2.6 nM | re-established normal growth | modestly resistant | – | – | activity against human proteasomes (human i-20S β5i; hu i-20S): inactive; activity against human proteasomes (human c-20S β5c; hu c-20S): inactive; EC50 (HepG2 cells; Homo sapiens, HepG2, 72 h): > 100 µM; degradation of β-casein by i-20S/PA28α, dialyzed set (i-20S/PA28α): unimpeded degradation of β-casein |
| C[C@@H]1CC[C@H]2[C@@H](C)C(=O)O[C@@H]3O[C@@]4(C)CC[C@@H]1[C@]32OO4 [ART, artemisinin, reference compound] | – | – | – | – | – | – | – | – | minimal labeling of proteins and peptides | – | mice with positive blood smear on day 6 [3]: 20%; mice with positive blood smear on day 8 [3]: 40%; mice with positive blood smear on day 10 [3]: 100% |
| C[C@H]1[C@@H](CC(=O)NCC(=O)N[C@@H](CC(=O)NC(C)(C)C)C(=O)NCCNC(=O)c2cc(-c3ccccc3F)ccc2F)O[C@@H]2O[C@@]3(C)CC[C@H]4[C@H](C)CC[C@@H]1[C@@]24OO3 [ATZ2, (S)-N4-(tert-butyl)-N1-(2-(2′,4-difluoro-[1,1′-biphenyl]-3-carboxamido)ethyl)-2-(2-(2-((3R,5aS,6R,8aS,9R,10R,12R,12aR)-3,6,9-trimethyldecahydro-12H-3,12-epoxy[1,2]dioxepino[4,3-i]isochromen-10-yl)acetamido)acetamido)succinamide] | 2.9 ± 0.6 nM | 73 ± 19 nM | 210 ± 40 nM | 3 ± 0.6 nM | 4.4 ± 1.1 nM | 10.9 ± 2.6 nM | – | – | – | potency comparable with that of PI01 | times more potent than ART1 against Dd2 (Pf Dd2^WT; EC50 ratio): 10 times; fold improvement over PI01 against Dd2β6^A117D (Dd2β6^A117D): ≥ 5 fold; fold more resistant / reduced potency, Dd2β6^A117D versus parental Dd2 (Dd2β6^A117D): ≤ 2.9 fold; fold improvement over PI01 against Dd2β5^A49S (Dd2β5^A49S): > 100 fold; fold more resistant / reduced potency, Dd2β5^A49S versus parental Dd2 (Dd2β5^A49S): ≤ 3.6 fold; degradation of β-casein by i-20S/PA28α, non-dialyzed control (i-20S/PA28α): inhibited the degradation of β-casein |
| C[C@H]1[C@@H](CC(=O)N[C@@H](CCCN=[N+]=[N-])C(=O)N[C@@H](CC(=O)NC(C)(C)C)C(=O)NCCNC(=O)c2cc(-c3ccccc3F)ccc2F)O[C@@H]2O[C@@]3(C)CC[C@H]4[C@H](C)CC[C@@H]1[C@@]24OO3 [ATZ-P1, (S)-2-((S)-5-azido-2-(2-((3R,5aS,6R,8aS,9R,10R,12R,12aR)-3,6,9-trimethyldecahydro-12H-3,12-epoxy[1,2]dioxepino[4,3-i]isochromen-10-yl)acetamido)pentanamido)-N^4-(tert-butyl)-N^1-(2-(2′,4-difluoro-[1,1′-biphenyl]-3-carboxamido)ethyl)succinimide] | – | – | – | – | – | – | – | – | substantial labeling of proteins and peptides | highly potent inhibitors | inhibition of Pf growth (Pf Dd2^WT): highly potent inhibitors |
| C[C@H]1[C@@H](O)O[C@@H]2O[C@@]3(C)CC[C@H]4[C@H](C)CC[C@@H]1[C@@]24OO3 [DHA, dihydroartemisinin, reference compound] | – | – | – | – | – | – | re-established normal growth | highly resistant | – | – | – |
| C[C@H]1[C@@H](CC(=O)NCCCC(=O)N[C@@H](CC(=O)NC(C)(C)C)C(=O)NCCNC(=O)c2cc(-c3ccccc3F)ccc2F)O[C@@H]2O[C@@]3(C)CC[C@H]4[C@H](C)CC[C@@H]1[C@@]24O3 [Deoxy-ATZ4, (S)-N4-(tert-butyl)-N1-(2-(2′,4-difluoro-[1,1′-biphenyl]-3-carboxamido)ethyl)-2-(4-(2-((2R,3R,3aS,3a1R,6R,6aS,9S,10aR)-3,6,9-trimethyldecahydro-10aH-3a1,9-epoxyoxepino [4,3,2-ij]isochromen-2-yl)acetamido)butanamido)succinamide] | – | – | – | – | – | – | – | equally susceptible | – | potency comparable with that of PI01 | EC50 (Pf Dd2^WT; 72 h growth inhibition in red blood cells, mean ± SD): 21.6 ± 1.4 nM; fold less potent against Dd2β6^A117D compared with Dd2 and Dd2K13^R539T (Dd2β6^A117D; EC50 fold change, three experiments (Figure 6B)): 5.6 fold; EC50 (HepG2 cells; 72 h cell viability, mean ± SD): 10.8 µM; fold less potent against Dd2β6^A117DK13^R539T compared with Dd2 and Dd2K13^R539T (Dd2β6^A117DK13^R539T): 11.0 fold |
| CC(C)(C)NC(=O)C[C@H](NC(=O)CCCNC(=O)OC(C)(C)C)C(=O)NCCNC(=O)c1cc(-c2ccccc2F)ccc1F [PI01, tert-butyl (S)-(4-((4-(tert-butylamino)-1-((2-(2′,4-difluoro-[1,1′-biphenyl]-3-carboxamido)ethyl)amino)-1,4-dioxobutan-2-yl)amino)-4-oxobutyl)carbamate] | 6 ± 0.8 nM | 200 ± 46 nM | 2000 nM | 7.4 ± 0.2 nM | 121 ± 20 nM | > 2770 nM | re-established normal growth | – | – | – | fold less active on hu i-20S than on Pf20S (human i-20S β5i; ratio of IC50 values): ~ 30 fold; fold less active on hu c-20S than on Pf20S (human c-20S β5c; ratio of IC50 values): ~300 fold; fold more resistant / reduced potency, Dd2β6^A117D versus parental Dd2 (Dd2β6^A117D): 16 fold; fold more resistant / reduced potency, Dd2β5^A49S versus parental Dd2 (Dd2β5^A49S): > 370 fold; EC50 (HepG2 cells; Homo sapiens, HepG2, 72 h): > 100 µM; blocking of MV151 labeling of β5 [5]: dose dependently blocked labeling of β5; blocking of MV151 labeling of β5 (Pf20Sβ6^A117D): prevented PI01 and ATZ4 from inhibiting; blocking of MV151 labeling of β5 (Pf20Sβ5^A49S): prevented PI01 and ATZ4 from inhibiting; degradation of β-casein by i-20S/PA28α, non-dialyzed control (i-20S/PA28α): inhibited the degradation of β-casein; degradation of β-casein by i-20S/PA28α, dialyzed set (i-20S/PA28α): unimpeded degradation of β-casein |
| CCN(CC)CCCC(C)Nc1ccnc2cc(Cl)ccc12 (stereo not shown) [chloroquine, reference compound] | – | – | – | – | – | – | – | – | – | – | parasite load (P. berghei ANKA lux): below the limit of detection |
| C[C@H]1[C@@H](CC(=O)N[C@@H](CCCN=[N+]=[N-])C(=O)N[C@@H](CC(=O)NC(C)(C)C)C(=O)NCCNC(=O)c2cc(-c3ccccc3F)ccc2F)O[C@@H]2O[C@@]3(C)CC[C@H]4[C@H](C)CC[C@@H]1[C@@]24O3 [deoxy-ATZ-P1, (S)-2-((S)-5-azido-2-(2-((2R,3R,3aS,3a^1R,6R,6aS,9S,10aR)-3,6,9-trimethyldecahydro-10aH-3a^1,9-epoxyoxepino[4,3,2-ij]isochromen-2-yl)acetamido)pentanamido)-N^4-(tert-butyl)-N^1-(2-(2′,4-difluoro-[1,1′-biphenyl]-3-carboxamido)ethyl)succinamide] | – | – | – | – | – | – | – | – | minimal labeling of proteins and peptides | highly potent inhibitors | inhibition of Pf growth (Pf Dd2^WT): highly potent inhibitors |
